Source: ChEMBL document CHEMBL4715736, “Identification of anticancer agents based on the thieno[2,3-b]pyridine and 1H-pyrazole molecular scaffolds” (2016)

Legend:
Format in all cases: functional
Conditions in all cases: read-out: Activity
[1] = tested on: HL-60(TB); experiment: Growth inhibition of human HL-60(TB) cells assessed as cell growth at 10 uM incubated for 48 hrs by sulforhodamine B assay relative to control
Outline: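 Screened by the NCI Developmental Therapeutics Program on its panel of 60 human tumour cell lines. Compounds were first tested at a single 10 µM dose, and compounds active there went to dose-response curves. Growth is expressed relative to untreated control (100%). GI50 (50% of maximal proliferation inhibition) and TGI (total growth inhibition) were derived from the dose-response data.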

[2] = tested on: OVCAR-3; experiment: Growth inhibition of human OVCAR-3 cells assessed as cell growth at 10 uM incubated for 48 hrs by sulforhodamine B assay relative to control
Outline: (§1)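 Run by the NCI Developmental Therapeutics Program as part of its 60-line human tumour panel. Each compound tested at a single 10 µM dose. Growth expressed as % relative to untreated control cells (100%).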

[3] = tested on: ACHN; experiment: Growth inhibition of human ACHN cells assessed as cell growth at 10 uM incubated for 48 hrs by sulforhodamine B assay relative to control
Outline: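 NCI Developmental Therapeutics Program NCI60 human tumour cell line panel, one-dose primary screen with every compound at 10 µM. Growth is expressed as % of untreated control cells (100%).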

[4] = tested on: A549; experiment: Growth inhibition of human A549/ATCC cells assessed as cell growth at 10 uM incubated for 48 hrs by sulforhodamine B assay relative to control
Outline: (§2)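 NCI Developmental Therapeutics Program NCI60 panel. Compounds that were active in the 10 µM one-dose screen went on to dose–response testing. Growth at each concentration is expressed relative to untreated control (100%). GI50 (concentration giving 50% of maximal inhibition of proliferation) and TGI (concentration giving total growth inhibition) were derived from the curves.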

[5] = tested on: HCC 2998; experiment: Growth inhibition of human HCC 2998 cells assessed as cell growth at 10 uM incubated for 48 hrs by sulforhodamine B assay relative to control; outline: as §2
[6] = tested on: OVCAR-8; experiment: Growth inhibition of human OVCAR-8 cells assessed as cell growth at 10 uM incubated for 48 hrs by sulforhodamine B assay relative to control; outline: as §1
[7] = tested on: PC-3; experiment: Growth inhibition of human PC-3 cells assessed as cell growth at 10 uM incubated for 48 hrs by sulforhodamine B assay relative to control; outline: as §1
[8] = tested on: NCI-H23; experiment: Growth inhibition of human NCI-H23 cells assessed as cell growth at 10 uM incubated for 48 hrs by sulforhodamine B assay relative to control
Outline: (§3)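 Submitted to the NCI Developmental Therapeutics Program for the NCI60 human tumour cell line panel. First screen at a single 10 µM concentration. Read-out is growth relative to untreated control cells set at 100%.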

[9] = tested on: CCRF-CEM; experiment: Growth inhibition of human CCRF-CEM cells assessed as cell growth at 10 uM incubated for 48 hrs by sulforhodamine B assay relative to control; outline: as §2
[10] = tested on: COLO 205; experiment: Growth inhibition of human COLO 205 cells assessed as cell growth at 10 uM incubated for 48 hrs by sulforhodamine B assay relative to control; outline: as §2
[11] = tested on: SW-620; experiment: Growth inhibition of human SW-620 cells assessed as cell growth at 10 uM incubated for 48 hrs by sulforhodamine B assay relative to control; outline: as §1
[12] = tested on: SF-268; experiment: Growth inhibition of human SF-268 cells assessed as cell growth at 10 uM incubated for 48 hrs by sulforhodamine B assay relative to control; outline: as §1
[13] = tested on: SF-539; experiment: Growth inhibition of human SF-539 cells assessed as cell growth at 10 uM incubated for 48 hrs by sulforhodamine B assay relative to control; outline: as §1
[14] = tested on: NCI-H322M; experiment: Growth inhibition of human NCI-H322M cells assessed as cell growth at 10 uM incubated for 48 hrs by sulforhodamine B assay relative to control; outline: as §3
[15] = tested on: K562; experiment: Growth inhibition of human K562 cells assessed as cell growth at 10 uM incubated for 48 hrs by sulforhodamine B assay relative to control; outline: as §3
[16] = tested on: Hs-578T; experiment: Growth inhibition of human Hs-578T cells assessed as cell growth at 10 uM incubated for 48 hrs by sulforhodamine B assay relative to control; outline: as §3
[17] = tested on: U-251; experiment: Growth inhibition of human U-251 cells assessed as cell growth at 10 uM incubated for 48 hrs by sulforhodamine B assay relative to control; outline: as §1
[18] = tested on: SK-MEL-28; experiment: Growth inhibition of human SK-MEL-28 cells assessed as cell growth at 10 uM incubated for 48 hrs by sulforhodamine B assay relative to control; outline: as §1
[19] = tested on: MDA-MB-231; experiment: Growth inhibition of human MDA-MB-231 cells assessed as cell growth at 10 uM incubated for 48 hrs by sulforhodamine B assay relative to control; outline: as §3
[20] = tested on: OVCAR-4; experiment: Growth inhibition of human OVCAR-4 cells assessed as cell growth at 10 uM incubated for 48 hrs by sulforhodamine B assay relative to control; outline: as §1
[21] = tested on: UACC-62; experiment: Growth inhibition of human UACC-62 cells assessed as cell growth at 10 uM incubated for 48 hrs by sulforhodamine B assay relative to control; outline: as §1
[22] = tested on: MCF7; experiment: Growth inhibition of human MCF7 cells assessed as cell growth at 10 uM incubated for 48 hrs by sulforhodamine B assay relative to control; outline: as §3
[23] = tested on: MDA-MB-435; experiment: Growth inhibition of human MDA-MB-435 cells assessed as cell growth at 10 uM incubated for 48 hrs by sulforhodamine B assay relative to control; outline: as §3
[24] = tested on: MDA-MB-468; experiment: Growth inhibition of human MDA-MB-468 cells assessed as cell growth at 10 uM incubated for 48 hrs by sulforhodamine B assay relative to control; outline: as §3
[25] = tested on: SF-295; experiment: Growth inhibition of human SF-295 cells assessed as cell growth at 10 uM incubated for 48 hrs by sulforhodamine B assay relative to control; outline: as §1
[26] = tested on: LOX IMVI; experiment: Growth inhibition of human LOX IMVI cells assessed as cell growth at 10 uM incubated for 48 hrs by sulforhodamine B assay relative to control; outline: as §3
[27] = tested on: IGROV-1; experiment: Growth inhibition of human IGROV-1 cells assessed as cell growth at 10 uM incubated for 48 hrs by sulforhodamine B assay relative to control; outline: as §3
[28] = tested on: HOP-92; experiment: Growth inhibition of human HOP-92 cells assessed as cell growth at 10 uM incubated for 48 hrs by sulforhodamine B assay relative to control; outline: as §3
[29] = tested on: NCI/ADR-RES; experiment: Growth inhibition of human NCI/ADR-RES cells assessed as cell growth at 10 uM incubated for 48 hrs by sulforhodamine B assay relative to control; outline: as §3
[30] = tested on: RPMI-8226; experiment: Growth inhibition of human RPMI-8226 cells assessed as cell growth at 10 uM incubated for 48 hrs by sulforhodamine B assay relative to control; outline: as §1
[31] = tested on: OVCAR-5; experiment: Growth inhibition of human OVCAR-5 cells assessed as cell growth at 10 uM incubated for 48 hrs by sulforhodamine B assay relative to control; outline: as §1
[32] = tested on: T47D; experiment: Growth inhibition of human T47D cells assessed as cell growth at 10 uM incubated for 48 hrs by sulforhodamine B assay relative to control; outline: as §1
[33] = tested on: DU-145; experiment: Growth inhibition of human DU-145 cells assessed as cell growth at 10 uM incubated for 48 hrs by sulforhodamine B assay relative to control; outline: as §2

SMILES | growth at 10 µM [1] [%] | growth at 10 µM [2] [%] | growth at 10 µM [4] [%] | growth at 10 µM [5] [%] | growth at 10 µM [6] [%] | growth at 10 µM [9] [%] | growth at 10 µM [10] [%] | growth at 10 µM [11] [%] | growth at 10 µM [12] [%] | growth at 10 µM [13] [%] | growth at 10 µM [14] [%] | growth at 10 µM [15] [%] | growth at 10 µM [16] [%] | growth at 10 µM [17] [%] | growth at 10 µM [18] [%] | growth at 10 µM [19] [%] | growth at 10 µM [20] [%] | growth at 10 µM [22] [%] | growth at 10 µM [23] [%] | growth at 10 µM [24] [%] | other results
COc1ccc(S(=O)(=O)n2ccc(-c3ccc4c(c3)CCC(C)(C)O4)n2)cc1 | 60 | 81.2 | 74 | 88.9 | 83.8 | 58.9 | 107 | 90.3 | 94.7 | 103 | 101 | 55.6 | 97.8 | 84.2 | 98.3 | 87.7 | 52.3 | 73.5 | 74.3 | 36.6 | growth at 10 µM [3]: 104%; growth at 10 µM [7]: 78%; growth at 10 µM [8]: 59.6%; growth at 10 µM [21]: 50.5%; growth at 10 µM [25]: 47.7%; growth at 10 µM [26]: 79.5%; growth at 10 µM [27]: 90.8%; growth at 10 µM [28]: 61.4%; growth at 10 µM [29]: 57.3%; growth at 10 µM [30]: 49.2%; growth at 10 µM [31]: 109%; growth at 10 µM [32]: 46.7%
CN1CCc2nc3sc(C(N)=O)c(N)c3c(-c3cccs3)c2C1 | -18 | -22 | 13 | 14 | 7 | 10 | -54 | 7 | 10 | -18 | 15 | 30 | 6 | 10 | -2 | 28 | 41 | 12 | 10 | -35 | growth at 10 µM [7]: 21%; growth at 10 µM [8]: 3%; growth at 10 µM [33]: 10%; growth at 10 µM [21]: -21%; growth at 10 µM [25]: 10%; growth at 10 µM [26]: 3%; growth at 10 µM [27]: 18%; growth at 10 µM [28]: -4%; growth at 10 µM [29]: 19%; growth at 10 µM [30]: 12%; growth at 10 µM [32]: 8%
CCc1ccccc1NC(=O)c1sc2nc3c(cc2c1N)C(=O)CCC3 | -10.3 | -12.7 | 21.5 | 20 | 24.3 | 4 | -68 | 24 | 40.4 | -17 | 46.3 | 11 | 22.6 | 13 | 43.7 | 36 | 41 | 8.32 | -56.6 | 14 | growth at 10 µM [3]: 38%; growth at 10 µM [33]: 2.55%; growth at 10 µM [25]: -3.21%; growth at 10 µM [26]: 42.6%; growth at 10 µM [27]: 33.3%; growth at 10 µM [28]: 54%; growth at 10 µM [29]: 5%; growth at 10 µM [30]: -1%; growth at 10 µM [31]: 22%; growth at 10 µM [32]: 22%
CCc1cccc(C)c1NC(=O)c1sc2nc3c(cc2c1N)C(=O)CCC3 | -30 | -26 | 22.9 | 10.2 | 20 | 1 | -58 | 23 | 38 | -27 | 32 | 2 | 24.8 | 2.81 | 39 | 14 | 28 | 13 | -36 | 9 | growth at 10 µM [3]: 22%; growth at 10 µM [7]: 23.3%; growth at 10 µM [8]: 32%; growth at 10 µM [33]: 14.2%; growth at 10 µM [21]: 29%; growth at 10 µM [25]: 2%; growth at 10 µM [26]: 36%; growth at 10 µM [27]: 30%; growth at 10 µM [28]: 30%; growth at 10 µM [29]: -3%; growth at 10 µM [30]: -20%; growth at 10 µM [31]: 28%; growth at 10 µM [32]: 24.4%
